Measurements reported in ChEMBL document CHEMBL2177062, “Bile acid-based 1,2,4-trioxanes: synthesis and antimalarial assessment” (J Med Chem, 2012).
Calls of active or inactive are those of the source. The calls are words filed in the database; no cut-off is given here.

Key:
[1] = Lipophilicity, log P of the compound; format: physicochemical; conditions: octanol/water
In short: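 log P calculated in silico, not measured experimentally.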

[2] = test system: Plasmodium yoelii nigeriensis; test: Antimalarial activity in multidrug-resistant Plasmodium yoelii nigeriensis infected Swiss mouse assessed as suppression of parasitaemia at 24 mg/kg, po two devided dose daily for 4 days; format: functional
In short: (§1)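 Swiss mice of either sex (20 2 g) inoculated ip with 1 × 10⁶ MDR P. yoelii nigeriensis parasites on day 0. Five mice per dose, given oral doses in groundnut oil from day 0 to 3, twice daily. Parasitaemia read from thin blood smears on day 4. Suppression = [(C − T)/C] × 100 versus untreated controls. 100% means no parasites seen in 50 oil-immersion fields.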

[3] = test system: Plasmodium yoelii nigeriensis; test: Antimalarial activity in multidrug-resistant Plasmodium yoelii nigeriensis infected Swiss mouse assessed as suppression of parasitaemia at 48 mg/kg, po two devided dose daily for 4 days; format: functional; in short: as §1
[4] = test system: Plasmodium yoelii nigeriensis; test: Antimalarial activity in multidrug-resistant Plasmodium yoelii nigeriensis infected Swiss mouse assessed as suppression of parasitaemia at 96 mg/kg, po two devided dose daily for 4 days; format: functional; in short: as §1
[5] = test system: Plasmodium yoelii nigeriensis; test: Antimalarial activity in multidrug-resistant Plasmodium yoelii nigeriensis infected Swiss mouse assessed as disease cure at 12 mg/kg, po two devided dose daily for 4 days by 28 day survival assay; format: functional, organism-based; design: dose 12 mg/kg
In short: (§2)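 Swiss mice of either sex (20 2 g) inoculated ip with 1 × 10⁶ MDR P. yoelii nigeriensis (chloroquine-, mefloquine-, halofantrine-resistant) parasites on day 0. Five mice per dose. Oral dosing in groundnut oil (0.1 mL per dose) from day 0 to 3, as two divided doses daily. Thin blood smears on day 4, then twice weekly to day 28. Mice without patent infection by day 28 scored cured; % protection = fraction of mice cured. β-arteether as positive control.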

[6] = test system: Plasmodium yoelii nigeriensis; test: Antimalarial activity in multidrug-resistant Plasmodium yoelii nigeriensis infected Swiss mouse assessed as disease cure at 24 mg/kg, po two devided dose daily for 4 days by 28 day survival assay; format: functional; in short: as §2
[7] = test system: Plasmodium yoelii nigeriensis; test: Antimalarial activity in multidrug-resistant Plasmodium yoelii nigeriensis infected Swiss mouse assessed as disease cure at 48 mg/kg, po two devided dose daily for 4 days by 28 day survival assay; format: functional, organism-based; design: dose 48 mg/kg; in short: as §2
[8] = test system: Plasmodium yoelii nigeriensis; test: Antimalarial activity in multidrug-resistant Plasmodium yoelii nigeriensis infected Swiss mouse assessed as disease cure at 96 mg/kg, po two devided dose daily for 4 days by 28 day survival assay; format: functional; in short: as §2
[9] = test system: Plasmodium yoelii nigeriensis; test: Antimalarial activity in multidrug-resistant Plasmodium yoelii nigeriensis infected Swiss mouse assessed as suppression of parasitaemia at 12 mg/kg, po two devided dose daily for 4 days; format: functional; in short: as §1

Row | SMILES | logP [1] | Activity [2] [%] | Activity [3] [%] | Activity ([4]; 96 mg/kg) [%] | Activity [6] | Activity [7] | Activity [8] | also measured
1 | C=C(c1ccc(Br)cc1)[C@@H]1CO[C@@]2(CC[C@@]3(C)[C@H](CC[C@@H]4[C@@H]3CC[C@]3(C)[C@@H](C(C)=O)CC[C@@H]43)C2)OO1 (relative stereo; form 1) [listing 1 of 2 here] | 8.03 | 100 | 100 | 100 |  |  |  | 
2 | C=C(c1ccccc1)[C@@H]1CO[C@@]2(CC[C@@]3(C)[C@H](CC[C@@H]4[C@@H]3CC[C@]3(C)[C@@H](O)CC[C@@H]43)C2)OO1 (relative stereo; form 2) [listing 1 of 2 here] |  |  |  |  | Active | Active | Active | Activity [5]: inactive
3 | C=C(c1ccccc1)[C@@H]1CO[C@@]2(CC[C@@]3(C)[C@H](CC[C@@H]4[C@@H]3CC[C@]3(C)[C@@H](C(C)=O)CC[C@@H]43)C2)OO1 (relative stereo; form 2) [listing 1 of 2 here] |  |  |  |  |  | Active | Active | 
4 | CCO[C@H]1O[C@@H]2O[C@@]3(C)CC[C@H]4[C@H](C)CC[C@@H]([C@H]1C)[C@@]24OO3 [ARTEMOTIL] |  | 100 | 100 |  | 20% | Active |  | 
5 | C=C(c1ccc(F)cc1)[C@@H]1CO[C@@]2(CC[C@@]3(C)[C@H](CC[C@@H]4[C@@H]3CC[C@]3(C)[C@@H](C(C)=O)CC[C@@H]43)C2)OO1 (relative stereo; form 1) [listing 1 of 2 here] |  |  |  |  |  | inactive |  | 
6 | C=C(c1ccc(Br)cc1)[C@@H]1CO[C@@]2(CC[C@@]3(C)[C@H](CC[C@@H]4[C@@H]3CC[C@]3(C)[C@@H](C(C)=O)CC[C@@H]43)C2)OO1 (relative stereo; form 1) [listing 2 of 2 here] |  |  |  |  | inactive | inactive | Active | 
7 | C=C(c1ccc(F)cc1)[C@@H]1CO[C@@]2(CC[C@@]3(C)[C@H](CC[C@@H]4[C@@H]3CC[C@]3(C)[C@@H](O)CC[C@@H]43)C2)OO1 (relative stereo; form 2) [listing 1 of 2 here] |  |  |  |  | Active | Active | Active | Activity [5]: inactive
8 | C=C(c1ccc(Cl)cc1)[C@@H]1CO[C@@]2(CC[C@@]3(C)[C@H](CC[C@@H]4[C@@H]3CC[C@]3(C)[C@@H](C(C)=O)CC[C@@H]43)C2)OO1 (relative stereo; form 2) [listing 1 of 2 here] | 7.76 | 100 | 100 | 100 | 60% |  |  | 
9 | C=C(c1ccc(F)cc1)[C@@H]1CO[C@@]2(CC[C@@]3(C)[C@H](CC[C@@H]4[C@@H]3CC[C@]3(C)[C@@H](C(C)=O)CC[C@@H]43)C2)OO1 (relative stereo; form 2) [listing 1 of 2 here] | 7.36 | 100 |  |  | 60% |  |  | Activity ([3]; 48 mg/kg): 100%; Activity [4]: 100%
10 | C=C(c1ccc(F)cc1)[C@@H]1CO[C@@]2(CC[C@@]3(C)[C@H](CC[C@@H]4[C@@H]3CC[C@]3(C)[C@@H](C(C)=O)CC[C@@H]43)C2)OO1 (relative stereo; form 2) [listing 2 of 2 here] |  |  |  |  |  | Active | Active | 
11 | C=C(c1ccccc1)[C@@H]1CO[C@@]2(CC[C@@]3(C)[C@H](CC[C@@H]4[C@@H]3CC[C@]3(C)[C@@H]([C@H](C)C(C)=O)CC[C@@H]43)C2)OO1 (relative stereo; form 2) |  |  |  | 100 |  |  | 60% | 
12 | C=C(c1ccc(Br)cc1)[C@@H]1CO[C@@]2(CC[C@@]3(C)[C@H](CC[C@@H]4[C@@H]3CC[C@]3(C)[C@@H](O)CC[C@@H]43)C2)OO1 (relative stereo; form 2) [listing 1 of 2 here] |  |  |  |  | Active | Active | Active | Activity [5]: inactive
13 | C=C(c1ccccc1)[C@@H]1CO[C@@]2(CC[C@@]3(C)[C@H](CC[C@@H]4[C@@H]3CC[C@]3(C)[C@@H](O)CC[C@@H]43)C2)OO1 (relative stereo; form 2) [listing 2 of 2 here] | 6.44 | 100 | 100 | 100 |  |  |  | Activity [9]: 88.7%
14 | C=C(c1ccccc1)[C@@H]1CO[C@@]2(CC[C@@]3(C)[C@H](CC[C@@H]4[C@@H]3CC[C@]3(C)[C@@H](C(C)=O)CC[C@@H]43)C2)OO1 (relative stereo; form 2) [listing 2 of 2 here] | 7.2 | 100 | 100 | 100 | 60% |  |  | 
15 | C=C(c1ccc(Br)cc1)[C@@H]1CO[C@@]2(CC[C@@]3(C)[C@H](CC[C@@H]4[C@@H]3CC[C@]3(C)[C@@H](O)CC[C@@H]43)C2)OO1 (relative stereo; form 2) [listing 2 of 2 here] | 7.27 | 100 | 100 | 100 |  |  |  | Activity [9]: 44.5%
16 | C=C(c1ccc(Cl)cc1)[C@@H]1CO[C@@]2(CC[C@@]3(C)[C@H](CC[C@@H]4[C@@H]3CC[C@]3(C)[C@@H](C(C)=O)CC[C@@H]43)C2)OO1 (relative stereo; form 2) [listing 2 of 2 here] |  |  |  |  |  | Active | Active | 
17 | C=C(c1ccccc1)[C@@H]1CO[C@@]2(CC[C@@]3(C)[C@H](CC[C@@H]4[C@@H]3CC[C@]3(C)[C@@H]([C@H](C)C(C)=O)CC[C@@H]43)C2)OO1 (relative stereo; form 1) |  |  |  | 94.31 |  |  |  | 
18 | C=C(c1ccc(F)cc1)[C@@H]1CO[C@@]2(CC[C@@]3(C)[C@H](CC[C@@H]4[C@@H]3CC[C@]3(C)[C@@H](O)CC[C@@H]43)C2)OO1 (relative stereo; form 2) [listing 2 of 2 here] | 6.66 | 100 | 100 |  |  |  |  | Activity [9]: 95.48%; Activity [4]: 100%
19 | C=C(c1ccc(F)cc1)[C@@H]1CO[C@@]2(CC[C@@]3(C)[C@H](CC[C@@H]4[C@@H]3CC[C@]3(C)[C@@H]([C@H](C)C(C)=O)CC[C@@H]43)C2)OO1 (relative stereo; form 2) |  |  |  | 100 |  |  | 60% | 
20 | C=C(c1ccc(F)cc1)[C@@H]1CO[C@@]2(CC[C@@]3(C)[C@H](CC[C@@H]4[C@@H]3CC[C@]3(C)[C@@H](C(C)=O)CC[C@@H]43)C2)OO1 (relative stereo; form 1) [listing 2 of 2 here] |  |  |  |  |  |  |  | Activity ([3]; 48 mg/kg): 88.03%
